Laboratory results reported in publication PMC7825275 (Cancer chemotherapy and pharmacology, 2019).

Test system: patients with advanced solid tumors
Assay: Toxicity by grade
Type: in vivo, human
Conditions: first cycle including veliparib with carboplatin and paclitaxel, n=73
In short: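 Adverse events were tabulated descriptively as maximum grade in three groups: the chemotherapy-only lead-in cycle, the first veliparib-containing cycle, and all cycles. CBC and serum chemistry including liver function tests were drawn weekly during cycles 1–2, then at the start of every cycle. Veliparib was oral, twice daily on days 1–7; carboplatin/paclitaxel were IV every 21 days.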

SMILES: C[C@]1(c2nc3c(C(N)=O)cccc3[nH]2)CCCN1 [veliparib]
- Alanine aminotransferase increased, Any Grade: 2 (3) number of patients (%)
- Alanine aminotransferase increased, Grade 1: 2 (3) number of patients (%)
- Alanine aminotransferase increased, Grade 2: 0 number of patients (%)
- Alanine aminotransferase increased, Grade 3: 0 number of patients (%)
- Alanine aminotransferase increased, Grade 4: 0 number of patients (%)
- Alkaline phosphatase increased, Any Grade: 2 (3) number of patients (%)
- Alkaline phosphatase increased, Grade 1: 1 (1) number of patients (%)
- Alkaline phosphatase increased, Grade 2: 1 (1) number of patients (%)
- Alkaline phosphatase increased, Grade 3: 0 number of patients (%)
- Alkaline phosphatase increased, Grade 4: 0 number of patients (%)
- Allergic reaction, Any Grade: 3 (4) number of patients (%)
- Allergic reaction, Grade 1: 2 (3) number of patients (%)
- Allergic reaction, Grade 2: 0 number of patients (%)
- Allergic reaction, Grade 3: 0 number of patients (%)
- Allergic reaction, Grade 4: 1 (1) number of patients (%)
- Alopecia, Any Grade: 17 (23) number of patients (%)
- Alopecia, Grade 1: 13 (18) number of patients (%)
- Alopecia, Grade 2: 4 (5) number of patients (%)
- Alopecia, Grade 3: 0 number of patients (%)
- Alopecia, Grade 4: 0 number of patients (%)
- Anemia, Any Grade: 24 (33) number of patients (%)
- Anemia, Grade 1: 4 (5) number of patients (%)
- Anemia, Grade 2: 18 (25) number of patients (%)
- Anemia, Grade 3: 2 (3) number of patients (%)
- Anemia, Grade 4: 0 number of patients (%)
- Anorexia, Any Grade: 4 (5) number of patients (%)
- Anorexia, Grade 1: 4 (5) number of patients (%)
- Anorexia, Grade 2: 0 number of patients (%)
- Anorexia, Grade 3: 0 number of patients (%)
- Anorexia, Grade 4: 0 number of patients (%)
- Anxiety, Any Grade: 1 (1) number of patients (%)
- Anxiety, Grade 1: 1 (1) number of patients (%)
- Anxiety, Grade 2: 0 number of patients (%)
- Anxiety, Grade 3: 0 number of patients (%)
- Anxiety, Grade 4: 0 number of patients (%)
- Any adverse event, Any Grade: 67 (92) number of patients (%)
- Any adverse event, Grade 1: 57 (78) number of patients (%)
- Any adverse event, Grade 2: 46 (63) number of patients (%)
- Any adverse event, Grade 3: 34 (47) number of patients (%)
- Any adverse event, Grade 4: 26 (36) number of patients (%)
- Arthralgia, Any Grade: 6 (8) number of patients (%)
- Arthralgia, Grade 1: 5 (7) number of patients (%)
- Arthralgia, Grade 2: 1 (1) number of patients (%)
- Arthralgia, Grade 3: 0 number of patients (%)
- Arthralgia, Grade 4: 0 number of patients (%)
- Aspartate aminotransferase increased, Any Grade: 2 (3) number of patients (%)
- Aspartate aminotransferase increased, Grade 1: 2 (3) number of patients (%)
- Aspartate aminotransferase increased, Grade 2: 0 number of patients (%)
- Aspartate aminotransferase increased, Grade 3: 0 number of patients (%)
- Aspartate aminotransferase increased, Grade 4: 0 number of patients (%)
- Blood bilirubin increased, Any Grade: 1 (1) number of patients (%)
- Blood bilirubin increased, Grade 1: 1 (1) number of patients (%)
- Blood bilirubin increased, Grade 2: 0 number of patients (%)
- Blood bilirubin increased, Grade 3: 0 number of patients (%)
- Blood bilirubin increased, Grade 4: 0 number of patients (%)
- Bone pain, Any Grade: 1 (1) number of patients (%)
- Bone pain, Grade 1: 1 (1) number of patients (%)
- Bone pain, Grade 2: 0 number of patients (%)
- Bone pain, Grade 3: 0 number of patients (%)
- Bone pain, Grade 4: 0 number of patients (%)
- Chills, Any Grade: 1 (1) number of patients (%)
- Chills, Grade 1: 1 (1) number of patients (%)
- Chills, Grade 2: 0 number of patients (%)
- Chills, Grade 3: 0 number of patients (%)
- Chills, Grade 4: 0 number of patients (%)
- Constipation, Any Grade: 6 (8) number of patients (%)
- Constipation, Grade 1: 4 (5) number of patients (%)
- Constipation, Grade 2: 2 (3) number of patients (%)
- Constipation, Grade 3: 0 number of patients (%)
- Constipation, Grade 4: 0 number of patients (%)
- Cough, Any Grade: 2 (3) number of patients (%)
- Cough, Grade 1: 2 (3) number of patients (%)
- Cough, Grade 2: 0 number of patients (%)
- Cough, Grade 3: 0 number of patients (%)
- Cough, Grade 4: 0 number of patients (%)
- Creatinine increased, Any Grade: 3 (4) number of patients (%)
- Creatinine increased, Grade 1: 3 (4) number of patients (%)
- Creatinine increased, Grade 2: 0 number of patients (%)
- Creatinine increased, Grade 3: 0 number of patients (%)
- Creatinine increased, Grade 4: 0 number of patients (%)
- Cytokine release syndrome, Any Grade: 1 (1) number of patients (%)
- Cytokine release syndrome, Grade 1: 0 number of patients (%)
- Cytokine release syndrome, Grade 2: 1 (1) number of patients (%)
- Cytokine release syndrome, Grade 3: 0 number of patients (%)
- Cytokine release syndrome, Grade 4: 0 number of patients (%)
- Dehydration, Any Grade: 1 (1) number of patients (%)
- Dehydration, Grade 1: 0 number of patients (%)
- Dehydration, Grade 2: 1 (1) number of patients (%)
- Dehydration, Grade 3: 0 number of patients (%)
- Dehydration, Grade 4: 0 number of patients (%)
- Diarrhea, Any Grade: 5 (7) number of patients (%)
- Diarrhea, Grade 1: 5 (7) number of patients (%)
- Diarrhea, Grade 2: 0 number of patients (%)
- Diarrhea, Grade 3: 0 number of patients (%)
- Diarrhea, Grade 4: 0 number of patients (%)
- Dizziness, Any Grade: 3 (4) number of patients (%)
- Dizziness, Grade 1: 3 (4) number of patients (%)
- Dizziness, Grade 2: 0 number of patients (%)
- Dizziness, Grade 3: 0 number of patients (%)
- Dizziness, Grade 4: 0 number of patients (%)
- Dry mouth, Any Grade: 2 (3) number of patients (%)
- Dry mouth, Grade 1: 2 (3) number of patients (%)
- Dry mouth, Grade 2: 0 number of patients (%)
- Dry mouth, Grade 3: 0 number of patients (%)
- Dry mouth, Grade 4: 0 number of patients (%)
- Dysesthesia, Any Grade: 1 (1) number of patients (%)
- Dysesthesia, Grade 1: 1 (1) number of patients (%)
- Dysesthesia, Grade 2: 0 number of patients (%)
- Dysesthesia, Grade 3: 0 number of patients (%)
- Dysesthesia, Grade 4: 0 number of patients (%)
- Dysgeusia, Any Grade: 2 (3) number of patients (%)
- Dysgeusia, Grade 1: 2 (3) number of patients (%)
- Dysgeusia, Grade 2: 0 number of patients (%)
- Dysgeusia, Grade 3: 0 number of patients (%)
- Dysgeusia, Grade 4: 0 number of patients (%)
- Dyspepsia, Any Grade: 3 (4) number of patients (%)
- Dyspepsia, Grade 1: 2 (3) number of patients (%)
- Dyspepsia, Grade 2: 1 (1) number of patients (%)
- Dyspepsia, Grade 3: 0 number of patients (%)
- Dyspepsia, Grade 4: 0 number of patients (%)
- Dysphagia, Any Grade: 2 (3) number of patients (%)
- Dysphagia, Grade 1: 2 (3) number of patients (%)
- Dysphagia, Grade 2: 0 number of patients (%)
- Dysphagia, Grade 3: 0 number of patients (%)
- Dysphagia, Grade 4: 0 number of patients (%)
- Dyspnea, Any Grade: 3 (4) number of patients (%)
- Dyspnea, Grade 1: 2 (3) number of patients (%)
- Dyspnea, Grade 2: 1 (1) number of patients (%)
- Dyspnea, Grade 3: 0 number of patients (%)
- Dyspnea, Grade 4: 0 number of patients (%)
- Edema limbs, Any Grade: 3 (4) number of patients (%)
- Edema limbs, Grade 1: 3 (4) number of patients (%)
- Edema limbs, Grade 2: 0 number of patients (%)
- Edema limbs, Grade 3: 0 number of patients (%)
- Edema limbs, Grade 4: 0 number of patients (%)
- Erythema multiforme, Any Grade: 1 (1) number of patients (%)
- Erythema multiforme, Grade 1: 0 number of patients (%)
- Erythema multiforme, Grade 2: 1 (1) number of patients (%)
- Erythema multiforme, Grade 3: 0 number of patients (%)
- Erythema multiforme, Grade 4: 0 number of patients (%)
- Esophagitis, Any Grade: 1 (1) number of patients (%)
- Esophagitis, Grade 1: 1 (1) number of patients (%)
- Esophagitis, Grade 2: 0 number of patients (%)
- Esophagitis, Grade 3: 0 number of patients (%)
- Esophagitis, Grade 4: 0 number of patients (%)
- Fatigue, Any Grade: 27 (37) number of patients (%)
- Fatigue, Grade 1: 18 (24) number of patients (%)
- Fatigue, Grade 2: 5 (7) number of patients (%)
- Fatigue, Grade 3: 4 (5) number of patients (%)
- Fatigue, Grade 4: 0 number of patients (%)
- Febrile neutropenia, Any Grade: 5 (7) number of patients (%)
- Febrile neutropenia, Grade 1: 0 number of patients (%)
- Febrile neutropenia, Grade 2: 0 number of patients (%)
- Febrile neutropenia, Grade 3: 3(4) number of patients (%)
- Febrile neutropenia, Grade 4: 2 (3) number of patients (%)
- Fever, Any Grade: 3 (4) number of patients (%)
- Fever, Grade 1: 2 (3) number of patients (%)
- Fever, Grade 2: 0 number of patients (%)
- Fever, Grade 3: 1 (1) number of patients (%)
